Assay results reported in ChEMBL document CHEMBL3414569, “Amino acid modified xanthone derivatives: novel, highly promising membrane-active antimicrobials for multidrug-resistant Gram-positive bacterial infections” (J Med Chem, 2015).
In brackets after ≈: the same amount, converted by molar mass.

Key:
[1] = system: Staphylococcus aureus; assay: Antimicrobial activity against Staphylococcus aureus DM4001 by broth macrodilution method; format: functional
In short: (§1)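 Broth macrodilution MIC in Mueller Hinton broth following CLSI guidelines. Inoculum was prepared by direct colony suspension from an 18−20 h tryptic soy agar plate.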

[2] = system: Staphylococcus aureus; assay: Antimicrobial activity against Staphylococcus aureus ATCC 29213 by broth macrodilution method; format: functional; in short: as §1
[3] = system: Staphylococcus aureus; assay: Antimicrobial activity against Staphylococcus aureus ATCC 29213 at 0.5 times MIC measured after 17 passages by multistep passage drug resistance selection study relative to wild type Staphylococcus aureus ATCC 29213 before passage; format: functional
In short: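 Multipassage selection in S. aureus ATCC29213 across an eight-concentration dilution series. Growth was read after 20−22 h. Bacteria growing at 0.5 × MIC were repassaged into a fresh series, 17 passages in total. Resistance was defined as a more than 4-fold rise over the initial MIC.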

[4] = system: Staphylococcus aureus; assay: Antimicrobial activity against methicillin resistant Staphylococcus aureus DM21455 by broth macrodilution method; format: functional; in short: as §1
[5] = system: Staphylococcus aureus; assay: Antimicrobial activity against methicillin resistant Staphylococcus aureus DM09809R by broth macrodilution method; format: functional; in short: as §1
[6] = system: Bacillus cereus; assay: Antimicrobial activity against Bacillus cereus ATCC 11778 by broth macrodilution method; format: functional
In short: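 CLSI broth macrodilution in Mueller Hinton broth. Inoculum was made by direct colony suspension from colonies on an 18−20 h tryptic soy agar plate. The value is the MIC.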

[7] = Induction of hemolysis in New Zealand white rabbit RBC after 1 hr; format: cell-based, Oryctolagus cuniculus, Erythrocyte; conditions: New Zealand white, red blood cells (RBC)
In short: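 Fresh red blood cells isolated from New Zealand white rabbits. Lysis measured over a compound concentration series; HC50 taken as the concentration lysing 50% of RBCs.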

[8] = Retention time of the compound; format: physicochemical
In short: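 Reverse-phase HPLC of 20 μL injections of a 10 μg/mL sample at 1 mL/min. Gradient: 5−55% ACN over 5 min, then 55−95% over 15 min.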

[9] = Selectivity index, ratio of HC50 for induction of hemolysis in New Zealand white rabbit RBC to MIC for Staphylococcus aureus DM4001
[10] = Selectivity index, ratio of HC50 for induction of hemolysis in New Zealand white rabbit RBC to MIC for Staphylococcus aureus DM21455
[11] = Selectivity index, ratio of HC50 for induction of hemolysis in New Zealand white rabbit RBC to MIC for Staphylococcus aureus DM09809R
[12] = Selectivity index, ratio of HC50 for induction of hemolysis in New Zealand white rabbit RBC to MIC for Bacillus cereus ATCC 11778
[13] = system: Staphylococcus aureus; assay: Antimicrobial activity against Staphylococcus aureus ATCC 29213 infected in mouse cornea infection model assessed as reduction in viable bacterial count at 0.3% solution applied topically 5 times/day dosed 1 day after infection relative to control; format: functional
In short: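 Mouse cornea given three superficial 1 mm scratches on one eye under ketamine/xylazine, then 10 μL of S. aureus ATCC 29213 suspension (1 × 10^8 CFU/mL in USP phosphate buffer) applied topically. Treated topically 5 times/day from day 1 postinfection; PBS negative control; 4 mice/group killed on days 1, 2 and 3. Corneas homogenized in 0.9% NaCl with 0.25% BSA, plated in duplicate on TSA (48 h, 35 °C); log10 CFU/cornea.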

SMILES	MIC [1]	MIC [2]	Ratio [3]	MIC [4]	MIC [5]	MIC [6]	HC50 at 1 h [7]	Retention_time [8]	Selectivity Index [9]	Selectivity Index [10]	Selectivity Index [11]	Selectivity Index [12]	Ratio [13]
COc1c(OCCCCBr)cc2oc3cc(OCCCCBr)c(CCC(C)C)c(O)c3c(=O)c2c1CCC(C)C	> 50 µg/mL												
CCn1cc(C(=O)O)c(=O)c2cc(F)c(N3CCNCC3)cc21 [NORFLOXACIN]		2 µg/mL (≈ 6.26 µM)	64										
COC(=O)C(CCCCN)NC(=O)COc1cc2oc3cc(OCC(=O)NC(CCCCN)C(=O)OC)c(OC)c(CC=C(C)C)c3c(=O)c2c(O)c1CC=C(C)C (stereo not given)	6 µg/mL (≈ 7.4 µM)			12 µg/mL (≈ 14.8 µM)	6 µg/mL (≈ 7.4 µM)	12 µg/mL (≈ 14.8 µM)	39 µg/mL						
O=c1c2ccc(O)cc2oc2cc(O)cc(O)c12	> 50 µg/mL												
COc1c(OCC(=O)N[C@@H](CCCNC(=N)N)C(=O)OC(C)(C)C)cc2oc3cc(OCC(=O)N[C@@H](CCCNC(=N)N)C(=O)OC(C)(C)C)c(CC=C(C)C)c(O)c3c(=O)c2c1CC=C(C)C	12 µg/mL (≈ 12.6 µM)			12 µg/mL (≈ 12.6 µM)	12 µg/mL (≈ 12.6 µM)	12 µg/mL (≈ 12.6 µM)	79 µg/mL	9.51 min	7	7	7	7	
COc1c(OCC(=O)N[C@@H](CCCNC(=N)N)C(N)=O)cc2oc3cc(OCC(=O)N[C@@H](CCCNC(=N)N)C(N)=O)c(CC=C(C)C)c(O)c3c(=O)c2c1CC=C(C)C	6 µg/mL (≈ 7.17 µM)			1 µg/mL (≈ 1.19 µM)	6 µg/mL (≈ 7.17 µM)	6 µg/mL (≈ 7.17 µM)	128 µg/mL	7.4 min	13	128	13	13	
COc1c(OCC(=O)O)cc2oc3cc(OCC(=O)O)c(CC=C(C)C)c(O)c3c(=O)c2c1CC=C(C)C	> 50 µg/mL			> 50 µg/mL	> 50 µg/mL	> 50 µg/mL	> 400 µg/mL						
COC(=O)C(Cc1cnc[nH]1)NC(=O)COc1cc2oc3cc(OCC(=O)NC(Cc4cnc[nH]4)C(=O)OC)c(OC)c(CC=C(C)C)c3c(=O)c2c(O)c1CC=C(C)C (stereo not given)	> 50 µg/mL			> 50 µg/mL	> 50 µg/mL	> 50 µg/mL	> 400 µg/mL						
COc1c(O)cc2oc3cc(O)c(CC=C(C)C)c(O)c3c(=O)c2c1CC=C(C)C [MANGOSTIN]	2 µg/mL (≈ 4.87 µM)			2 µg/mL (≈ 4.87 µM)	2 µg/mL (≈ 4.87 µM)	2 µg/mL (≈ 4.87 µM)			5	5	5	5	
COc1c(N2CCNC(C)C2)c(F)cc2c(=O)c(C(=O)O)cn(C3CC3)c12 (stereo not given) [GATIFLOXACIN]		0.1 µg/mL (≈ 0.266 µM)	64										2.06
